# This is a sample that favours compounds with a hit; in the whole collection about 9.4% have one here.
# Lmaj promast = inhibitors of Leishmania major promastigote growth. hit rate 9% among 200,000. Leishmania major promastigotes, resazurin fluorescence viability. inhibition, % at 10 µM; in the data active means inhibition above about 50%;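 further: promastigotes grown with compound for 44 hours at 28 °C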
# Beta apoptosis = blocks beta cell apoptosis. INS-1E cytokine-induced death, ATP luminescence, 48 h; percent of positive-control rescue, neutral wells zero. protection from apoptosis, % (concentration not given with the values). hit rate 0.8% among 300,000. AID 435005;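 active means Every replicate reaches about 75%, or at least half do and their mean reaches it too, limit read from the data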;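 further: 0% = cytokine-treated negative control wells and 100% = positive control rescue; higher means more ATP so stronger rescue from cytokine killing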
# T cruzi inh = T. cruzi replication inhibition; T. cruzi beta-gal in NIH3T3, luminescence, 90 h; inhibition, % (concentration not given with the values); hit rate 1.4% among 300,000;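 active means mean inhibition across valid replicates above about 55%, limit read from the data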;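 further: signal also drops with host cell toxicity which is not excluded here; 0% = plate median of DMSO wells and 100% = zero luminescence signal; higher percent means less beta-gal luminescence so fewer parasites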
#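 Test system: β-gal T. cruzi (Tulahuen C4) inside NIH/3T3 cells / Quantity: 5,000 cells/well / Measured by: luminescence from GalScreen with 0.05% NP40, read after 60 min / Medium: DMEM plus 2% FBS / Measure: parasite load inhibition, % / Reagent: Tulahuen C4 trypomastigotes, 5000/well / Schedule: co-culture of at least 90 h after 3 h attachment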
# Mdm2 MdmX PPI = disrupts the human Mdm2-MdmX interaction; O15151+Q00987; SaOS-2 split-luciferase Mdm2/MdmX complementation, luminescence; inhibition, % at 8 µM; hit rate 3% among 330,000; AID 485346;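 active means inhibition of at least 50% at 8 µM in the primary screen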
# SKKanGAS inh = blocks kanamycin growth of S. pyogenes SKKanGAS strain | inhibition, % at 7.5 µM | BacTiter-Glo, 6 h | hit rate 1.3% among 300,000;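 active means mean replicate score, as percent of positive control median, at least 50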;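 further: strain carries kanamycin resistance gene driven by streptokinase promoter and grows in 40 µg/ml kanamycin; loss of luminescence reflects streptokinase promoter inhibition or plain growth inhibition; 0% = median of DMSO wells and 100% = positive control at its reference dose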
# CSC inhib = cancer stem cell inhibition. cancer stem cell-like cells viability, luminescence. inhibition, % at 7.5 µM. hit rate 1.1% among 300,000. AID 2717; in the data active means inhibition above about 75%; tested in HMLE shEcad cells
# The depositor's hits bear a star; ? = inconclusive; · = no result given.
SMILES,Lmaj promast,Beta apoptosis,T cruzi inh,Mdm2 MdmX PPI,SKKanGAS inh,CSC inhib
COc1ccc(S(=O)(=O)N(C(C)=O)c2ccc(OC(C)=O)c3ccccc23)cc1[N+](=O)[O-],100*,106*,-4,22,10,22
COC(=O)[C@H]1C[C@H]1[C@@H](NC(=O)c1ccc[nH]1)c1ccccc1,·,-7,-23,-4,-2,-13
CC(Oc1ccc(C(C)(C)C)cc1)C(=O)NC1CC(C)(C)NC(C)(C)C1 (stereo unspecified),·,-1,3,16,-1,-6
COc1ccc(CN2CCN(C(=O)c3ccco3)CC2)cc1OC,-4,-4,-10,-3,-3,32
COc1cc(CCC(=O)OCC(=O)Nc2sccc2C(N)=O)cc(OC)c1OC,·,·,·,0,·,·
O=C(CN1CCN(CCN2C(=O)c3cccc4cccc(c34)C2=O)CC1)c1ccc(F)cc1,37,1,15,-27,4,0
CSCCC(NC(=O)c1ccc(Cl)cc1)C(=O)OCC(=O)Nc1cc(Cl)ccc1C#N (stereo unspecified),54*,-7,-25,4,-6,-7
NC(=O)CSc1nc2cc([N+](=O)[O-])ccc2n1-c1cccc(C(F)(F)F)c1,4,6,-8,19,-3,·
COc1ccc(C2CCN(Cc3cccnc3)CC2O)cc1 (stereo unspecified),88*,-1,-1,5,2,5
CCN1CCc2nc3ccccc3c(C(=O)Nc3ccc(C#N)cc3)c2C1,2,-5,44,14,17,-10
C=CCNC(=O)CSc1nnc(-c2ccccc2Br)n1-c1cccc(C(F)(F)F)c1,79*,·,7,8,-1,-1
CSc1ccccc1C(=O)C1CCCN(S(=O)(=O)N(C)C)C1 (stereo unspecified),89*,-3,6,6,-2,8
Cc1ccc(S(=O)(=O)Nc2ccccc2N(C)S(=O)(=O)c2ccc(C)cc2)cc1,·,110*,21,-18,4,32
CC(C)c1ccc2[nH]c(O)c(N=NC(=O)c3cccc(S(=O)(=O)N4CCCCC4)c3)c2c1,99*,23,69*,49,107*,23
Cc1ccc2c(C)c(C(=O)N(C)C(C)c3ccon3)oc2c1C (stereo unspecified),·,-5,15,-79,-7,2
Cc1ccc(C(C)C)c(OCC(=O)OCC(=O)NC2CCS(=O)(=O)C2)c1 (stereo unspecified),·,-14,-5,-3,-4,-2
CCN1C(=O)c2cccc3c(S(=O)(=O)NC(Cc4ccccc4)C(=O)O)ccc1c23 (stereo unspecified),·,0,-7,-14,-6,4
COc1ccc(Cc2nnc(NS(=O)(=O)c3ccc(Cl)cc3)s2)cc1OC,-8,-7,6,-1,13,22
CCCN(C(=O)Cn1nc(C)c([N+](=O)[O-])c1C)c1c(N)n(Cc2ccccc2)c(=O)[nH]c1=O,·,2,16,24,-1,-9
O=C(CCN1C(=O)c2ccccc2S1(=O)=O)Nc1ccc(C(=O)O)cc1,·,5,-13,7,0,-19
CCN(CC)c1nc(NN)nc(Nc2ccc(C)c(Cl)c2)n1,·,30,43,17,104*,33
CCCc1cc(NCC2CCCO2)n2c(nc3ccccc32)c1C#N (stereo unspecified),78*,-8,29,9,13,5
CCc1cc2c(=O)c(-c3ccc(F)cc3)c(C)oc2cc1OCC(=O)O,-5,-4,2,4,1,-11
N#Cc1ccc(Cl)cc1NC(=O)COC(=O)c1cccc(S(=O)(=O)N2CCOCC2)c1,·,8,·,14,·,·
CN1CC(=O)N2Cc3[nH]c4ccccc4c3C[C@H]2C1=O,·,-5,-1,-9,-5,-8
SMILES,Lmaj promast,Beta apoptosis,T cruzi inh,Mdm2 MdmX PPI,SKKanGAS inh,CSC inhib
CN(C)C(=S)Nc1nc2ccccc2s1,16,·,57*,·,31,·
CCOc1ccc(NC(=O)N(Cc2ccc(C)cc2)Cc2ccccn2)cc1,·,4,0,5,-2,1
O=C(Nc1cccc(C(=O)N2CCN(Cc3ccccc3)CC2)c1)c1ccccc1,75*,5,-15,31,-4,-7
COc1ccc(/C=C(\C#N)C(=O)OCC(=O)NCc2ccccc2Cl)cc1,-7,0,0,0,-3,-6
CCn1cc(CN2CCC(n3nccc3NC(=O)c3ccccc3OC)CC2)cn1,·,-1,33,-5,9,-8
Cc1ccsc1CN1CC(=O)N(c2c(C)cccc2C)C1=S,53*,·,15,-9,-3,·
CCCc1ccc(C(=O)NNc2cccc(C)c2)cc1,·,7,·,-9,-6,77*
NC(=S)N/N=C/c1ccc(-c2ccc(Cl)c(Cl)c2)o1,96*,-6,60*,-14,-18,11
O=C(N/N=C\c1cccc(F)c1)c1ccc(Cn2cc(Br)c([N+](=O)[O-])n2)o1,6,-8,68*,2,-6,-8
Cc1cc(C)cc(NC(=S)N2CCC(N(C)CC3CCCO3)CC2)c1 (stereo unspecified),67*,-6,8,1,-9,9
O=C(NNC(=O)c1ccc([N+](=O)[O-])o1)c1ccccc1,98*,-15,58*,15,18,-8
Cn1cc(C(=O)Nc2ccc(Cl)cc2)c(C(F)(F)F)n1,-4,-5,-10,0,0,-6
CCN(CC)C(=O)CSC1=C(C#N)C(c2ccco2)C(C(=O)OCCOC)=C(C)N1 (stereo unspecified),-1,-7,17,-21,0,14
COC(=O)C1=C(C)N(c2ccccc2)/C(=C/c2cccs2)C1=O,51*,4,23,9,-4,10
CCc1cc(-c2nc(N)ncc2-c2ccc(Br)cc2)c(O)cc1OC,·,7,33,35,64*,?
Nc1cc(-c2ccc(Br)cc2)nn1Cc1ccccc1,78*,·,15,·,3,·
COc1ccc(Cl)cc1NC(=O)NC(C)C,95*,1,-20,13,-11,-16
CC(=O)Nc1ccc(S(=O)(=O)Nc2nc3ccccc3nc2N2CCCCCC2)cc1,-6,-7,-1,12,15,-12
Cc1ccccc1OCC(O)CN1CCC(C)CC1 (stereo unspecified),72*,-6,-19,18,4,4
Cn1cc(Cl)c(C(=O)Nc2cnn(Cc3ccc(F)cc3)c2)n1,99*,-1,3,-10,4,12
O=C1CSC(c2cccc(Cl)c2Cl)N1c1ccccn1 (stereo unspecified),91*,0,-5,20,17,7
C/C(=C\c1ccccc1)CN(C)CCN(C)C,97*,·,·,·,·,·
CC1=C(C)C(=O)NC(Nc2nc(C)c3cc(C)cc(C)c3n2)N1 (stereo unspecified),100*,·,·,·,·,·
